Measured values reported in ChEMBL document CHEMBL1287651, “Synthesis and in vitro antibacterial activity of fluoroquinolone derivatives containing 3-(N'-alkoxycarbamimidoyl)-4-(alkoxyimino) pyrrolidines” (2010).
≈ marks a conversion by molar mass, not a printed value.

Legend:
Format in all cases: functional
Staphylococcus aureus [1] = assay: Antibacterial activity against Staphylococcus aureus ATCC […] after 18 to 24 hrs by twofold serial dilution method
Method in brief: (§1)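 MIC determined by the standard twofold serial dilution method on agar media, screening against Gram-positive and Gram-negative strains. Levofloxacin and gemifloxacin were run alongside as reference drugs.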

Staphylococcus aureus [2] = assay: Antibacterial activity against methicillin-resistant Staphylococcus aureus 08-1 after 18 to 24 hrs by twofold serial dilution method
Method in brief: (§2)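 Standard twofold serial agar dilution method on agar media for MIC determination. Screened against representative Gram-positive and Gram-negative strains. Levofloxacin and GMFX served as control drugs.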

Staphylococcus aureus [3] = assay: Antibacterial activity against methicillin-sensitive Staphylococcus aureus 08-2 after 18 to 24 hrs by twofold serial dilution method; method in brief: as §2
[4] = test system: Staphylococcus epidermidis; assay: Antibacterial activity against methicillin-resistant Staphylococcus epidermidis 09-2 after 18 to 24 hrs by twofold serial dilution method; method in brief: as §2
[5] = test system: Staphylococcus epidermidis; assay: Antibacterial activity against methicillin-resistant Staphylococcus epidermidis 09-3 after 18 to 24 hrs by twofold serial dilution method; method in brief: as §2
[6] = test system: Staphylococcus epidermidis; assay: Antibacterial activity against methicillin-resistant Staphylococcus epidermidis 09-4 after 18 to 24 hrs by twofold serial dilution method; method in brief: as §2
[7] = test system: Staphylococcus epidermidis; assay: Antibacterial activity against methicillin-sensitive Staphylococcus epidermidis 09-3 after 18 to 24 hrs by twofold serial dilution method; method in brief: as §2
[8] = test system: Staphylococcus epidermidis; assay: Antibacterial activity against methicillin-sensitive Staphylococcus epidermidis 09-6 after 18 to 24 hrs by twofold serial dilution method; method in brief: as §2
Streptococcus pneumoniae [9] = assay: Antibacterial activity against Streptococcus pneumoniae 08-2 after 18 to 24 hrs by twofold serial dilution method; method in brief: as §1
Streptococcus pneumoniae [10] = assay: Antibacterial activity against Streptococcus pneumoniae 08-4 after 18 to 24 hrs by twofold serial dilution method; method in brief: as §1
Enterococcus faecium [11] = assay: Antibacterial activity against Enterococcus faecium 08-2 after 18 to 24 hrs by twofold serial dilution method; method in brief: as §1
Enterococcus faecium [12] = assay: Antibacterial activity against Enterococcus faecium 08-7 after 18 to 24 hrs by twofold serial dilution method; method in brief: as §1
Enterococcus faecalis [13] = assay: Antibacterial activity against Enterococcus faecalis 08-10 after 18 to 24 hrs by twofold serial dilution method; method in brief: as §1
Enterococcus faecalis [14] = assay: Antibacterial activity against Enterococcus faecalis 08-12 after 18 to 24 hrs by twofold serial dilution method; method in brief: as §1
Escherichia coli [15] = assay: Antibacterial activity against Escherichia coli ATCC 25922 after 18 to 24 hrs by twofold serial dilution method; method in brief: as §1
Escherichia coli [16] = assay: Antibacterial activity against Escherichia coli 08-21 after 18 to 24 hrs by twofold serial dilution method; method in brief: as §1
Escherichia coli [17] = assay: Antibacterial activity against Escherichia coli 08-22 after 18 to 24 hrs by twofold serial dilution method; method in brief: as §1
Klebsiella pneumoniae [18] = assay: Antibacterial activity against Klebsiella pneumoniae 09-21 after 18 to 24 hrs by twofold serial dilution method; method in brief: as §1
Klebsiella pneumoniae [19] = assay: Antibacterial activity against Klebsiella pneumoniae 09-22 after 18 to 24 hrs by twofold serial dilution method; method in brief: as §1
Klebsiella pneumoniae [20] = assay: Antibacterial activity against Klebsiella pneumoniae 09-23 after 18 to 24 hrs by twofold serial dilution method; method in brief: as §1
Pseudomonas aeruginosa [21] = assay: Antibacterial activity against Pseudomonas aeruginosa ATCC 27853 after 18 to 24 hrs by twofold serial dilution method; method in brief: as §1
Pseudomonas aeruginosa [22] = assay: Antibacterial activity against Pseudomonas aeruginosa 09-32 after 18 to 24 hrs by twofold serial dilution method; method in brief: as §1
Pseudomonas aeruginosa [23] = assay: Antibacterial activity against Pseudomonas aeruginosa 09-33 after 18 to 24 hrs by twofold serial dilution method; method in brief: as §1
Pseudomonas aeruginosa [24] = assay: Antibacterial activity against Pseudomonas aeruginosa 09-34 after 18 to 24 hrs by twofold serial dilution method; method in brief: as §1
Pseudomonas aeruginosa [25] = assay: Antibacterial activity against Pseudomonas aeruginosa 09-35 after 18 to 24 hrs by twofold serial dilution method; method in brief: as §1

Structure (SMILES)	MIC (Staphylococcus aureus [1]) [µg/mL]	MIC (Staphylococcus aureus [2]) [µg/mL]	MIC (Staphylococcus aureus [3]) [µg/mL]	MIC [4] [µg/mL]	MIC [5] [µg/mL]	MIC [6] [µg/mL]	MIC [7] [µg/mL]	MIC [8] [µg/mL]	MIC (Streptococcus pneumoniae [9]) [µg/mL]	MIC (Streptococcus pneumoniae [10]) [µg/mL]	MIC (Enterococcus faecium [11]) [µg/mL]	MIC (Enterococcus faecium [12]) [µg/mL]	MIC (Enterococcus faecalis [13]) [µg/mL]	MIC (Enterococcus faecalis [14]) [µg/mL]	MIC (Escherichia coli [15]) [µg/mL]	MIC (Escherichia coli [16]) [µg/mL]	MIC (Escherichia coli [17]) [µg/mL]	MIC (Klebsiella pneumoniae [18]) [µg/mL]	MIC (Klebsiella pneumoniae [19]) [µg/mL]	MIC (Klebsiella pneumoniae [20]) [µg/mL]	further results
CCO/N=C(/N)C1CN(c2c(F)cc3c(=O)c(C(=O)O)cn(C4CC4)c3c2OC)C/C1=N\OC (stereo not given)	0.25 (≈ 0.526 µM)	0.25 (≈ 0.526 µM)	0.25 (≈ 0.526 µM)	0.5 (≈ 1.05 µM)	0.125 (≈ 0.263 µM)	0.125 (≈ 0.263 µM)	0.25 (≈ 0.526 µM)	0.25 (≈ 0.526 µM)	32 (≈ 67.3 µM)	2 (≈ 4.21 µM)	> 128	> 128	> 128	128 (≈ 269 µM)	128 (≈ 269 µM)	> 128	> 128	> 128	8 (≈ 16.8 µM)	> 128	MIC (Pseudomonas aeruginosa [21]): 128 µg/mL (≈ 269 µM); MIC (Pseudomonas aeruginosa [22]): > 128 µg/mL; MIC (Pseudomonas aeruginosa [23]): > 128 µg/mL; MIC (Pseudomonas aeruginosa [24]): > 128 µg/mL; MIC (Pseudomonas aeruginosa [25]): > 128 µg/mL
CO/N=C1\CN(c2c(F)cc3c(=O)c(C(=O)O)cn(C4CC4)c3c2OC(F)F)CC1/C(N)=N\O (stereo not given)	0.125 (≈ 0.259 µM)	0.125 (≈ 0.259 µM)	0.25 (≈ 0.517 µM)	4 (≈ 8.27 µM)	0.25 (≈ 0.517 µM)	0.5 (≈ 1.03 µM)	0.25 (≈ 0.517 µM)	0.25 (≈ 0.517 µM)	4 (≈ 8.27 µM)	4 (≈ 8.27 µM)	> 128	> 128	> 128	> 128	128 (≈ 265 µM)	> 128	> 128	> 128	64 (≈ 132 µM)	> 128	MIC (Pseudomonas aeruginosa [21]): 128 µg/mL (≈ 265 µM); MIC (Pseudomonas aeruginosa [22]): > 128 µg/mL; MIC (Pseudomonas aeruginosa [23]): > 128 µg/mL; MIC (Pseudomonas aeruginosa [24]): > 128 µg/mL; MIC (Pseudomonas aeruginosa [25]): > 128 µg/mL
CCO/N=C1\CN(c2c(F)cc3c(=O)c(C(=O)O)cn(C4CC4)c3c2F)CC1/C(N)=N\OC (stereo not given)	0.125 (≈ 0.27 µM)	0.25 (≈ 0.539 µM)	0.125 (≈ 0.27 µM)	0.25 (≈ 0.539 µM)	0.125 (≈ 0.27 µM)	0.5 (≈ 1.08 µM)	0.25 (≈ 0.539 µM)	0.25 (≈ 0.539 µM)	32 (≈ 69 µM)	0.25 (≈ 0.539 µM)	> 128	0.25 (≈ 0.539 µM)	32 (≈ 69 µM)	> 128	64 (≈ 138 µM)	> 128	> 128	> 128	0.25 (≈ 0.539 µM)	> 128	MIC (Pseudomonas aeruginosa [21]): 8 µg/mL (≈ 17.3 µM); MIC (Pseudomonas aeruginosa [22]): 16 µg/mL (≈ 34.5 µM); MIC (Pseudomonas aeruginosa [23]): > 128 µg/mL; MIC (Pseudomonas aeruginosa [24]): > 128 µg/mL; MIC (Pseudomonas aeruginosa [25]): 16 µg/mL (≈ 34.5 µM)
CCO/N=C(/N)C1CN(c2c(F)cc3c(=O)c(C(=O)O)cn(C4CC4)c3c2F)C/C1=N\OC (stereo not given)	0.06 (≈ 0.129 µM)	0.06 (≈ 0.129 µM)	0.06 (≈ 0.129 µM)	0.06 (≈ 0.129 µM)	0.06 (≈ 0.129 µM)	0.06 (≈ 0.129 µM)	0.06 (≈ 0.129 µM)	0.06 (≈ 0.129 µM)	32 (≈ 69 µM)	1 (≈ 2.16 µM)	> 128	> 128	> 128	> 128	> 128	> 128	> 128	> 128	2 (≈ 4.32 µM)	> 128	MIC (Pseudomonas aeruginosa [21]): > 128 µg/mL; MIC (Pseudomonas aeruginosa [22]): > 128 µg/mL; MIC (Pseudomonas aeruginosa [23]): > 128 µg/mL; MIC (Pseudomonas aeruginosa [24]): > 128 µg/mL; MIC (Pseudomonas aeruginosa [25]): > 128 µg/mL
CCO/N=C1\CN(c2c(F)cc3c(=O)c(C(=O)O)cn(C4CC4)c3c2OC)CC1/C(N)=N\OCC (stereo not given)	0.5 (≈ 1.02 µM)	64 (≈ 131 µM)	64 (≈ 131 µM)	0.5 (≈ 1.02 µM)	1 (≈ 2.04 µM)	1 (≈ 2.04 µM)	0.5 (≈ 1.02 µM)	0.5 (≈ 1.02 µM)	64 (≈ 131 µM)	1 (≈ 2.04 µM)	64 (≈ 131 µM)	64 (≈ 131 µM)	64 (≈ 131 µM)	64 (≈ 131 µM)	16 (≈ 32.7 µM)	64 (≈ 131 µM)	64 (≈ 131 µM)	64 (≈ 131 µM)	32 (≈ 65.4 µM)	64 (≈ 131 µM)	MIC (Pseudomonas aeruginosa [21]): 16 µg/mL (≈ 32.7 µM); MIC (Pseudomonas aeruginosa [22]): 64 µg/mL (≈ 131 µM); MIC (Pseudomonas aeruginosa [23]): 64 µg/mL (≈ 131 µM); MIC (Pseudomonas aeruginosa [24]): 64 µg/mL (≈ 131 µM); MIC (Pseudomonas aeruginosa [25]): 64 µg/mL (≈ 131 µM)
CCO/N=C1\CN(c2c(F)cc3c(=O)c(C(=O)O)cn(C4CC4)c3c2OC)CC1/C(N)=N\OC (stereo not given)	0.5 (≈ 1.05 µM)	0.25 (≈ 0.526 µM)	0.25 (≈ 0.526 µM)	0.5 (≈ 1.05 µM)	0.125 (≈ 0.263 µM)	0.125 (≈ 0.263 µM)	0.25 (≈ 0.526 µM)	0.25 (≈ 0.526 µM)	4 (≈ 8.41 µM)	4 (≈ 8.41 µM)	> 128	> 128	0.25 (≈ 0.526 µM)	0.5 (≈ 1.05 µM)	> 128	> 128	> 128	> 128	4 (≈ 8.41 µM)	> 128	MIC (Pseudomonas aeruginosa [21]): > 128 µg/mL; MIC (Pseudomonas aeruginosa [22]): > 128 µg/mL; MIC (Pseudomonas aeruginosa [23]): > 128 µg/mL; MIC (Pseudomonas aeruginosa [24]): > 128 µg/mL; MIC (Pseudomonas aeruginosa [25]): > 128 µg/mL
CCO/N=C1\CN(c2c(F)cc3c(=O)c(C(=O)O)cn(CCF)c3c2F)CC1/C(N)=N\O (stereo not given)	0.5 (≈ 1.1 µM)	0.5 (≈ 1.1 µM)	0.5 (≈ 1.1 µM)	4 (≈ 8.78 µM)	0.5 (≈ 1.1 µM)	0.5 (≈ 1.1 µM)	0.5 (≈ 1.1 µM)	0.5 (≈ 1.1 µM)	4 (≈ 8.78 µM)	0.5 (≈ 1.1 µM)	> 128	> 128	4 (≈ 8.78 µM)	> 128	128 (≈ 281 µM)	> 128	> 128	> 128	4 (≈ 8.78 µM)	> 128	MIC (Pseudomonas aeruginosa [21]): 8 µg/mL (≈ 17.6 µM); MIC (Pseudomonas aeruginosa [22]): 16 µg/mL (≈ 35.1 µM); MIC (Pseudomonas aeruginosa [23]): > 128 µg/mL; MIC (Pseudomonas aeruginosa [24]): > 128 µg/mL; MIC (Pseudomonas aeruginosa [25]): 16 µg/mL (≈ 35.1 µM)
CO/N=C1\CN(c2c(F)cc3c(=O)c(C(=O)O)cn4c3c2OC[C@@H]4C)CC1/C(N)=N\OC (stereo not given in full)	0.125 (≈ 0.279 µM)	0.25 (≈ 0.559 µM)	0.25 (≈ 0.559 µM)	0.25 (≈ 0.559 µM)	0.25 (≈ 0.559 µM)	0.25 (≈ 0.559 µM)	0.25 (≈ 0.559 µM)	0.25 (≈ 0.559 µM)	16 (≈ 35.8 µM)	0.25 (≈ 0.559 µM)	128 (≈ 286 µM)	128 (≈ 286 µM)	> 128	> 128	128 (≈ 286 µM)	> 128	> 128	> 128	0.5 (≈ 1.12 µM)	> 128	MIC (Pseudomonas aeruginosa [21]): 4 µg/mL (≈ 8.94 µM); MIC (Pseudomonas aeruginosa [22]): 8 µg/mL (≈ 17.9 µM); MIC (Pseudomonas aeruginosa [23]): > 128 µg/mL; MIC (Pseudomonas aeruginosa [24]): > 128 µg/mL; MIC (Pseudomonas aeruginosa [25]): 8 µg/mL (≈ 17.9 µM)
